{
  "source": "paper PMC8554411",
  "about": "(Pharmacology Research & Perspectives, 2021)",
  "key": {"mu opioid receptor [1]": {"target": "mu opioid receptor (Rattus norvegicus, UniProt P33535)", "sequence (P33535 whole entry)": "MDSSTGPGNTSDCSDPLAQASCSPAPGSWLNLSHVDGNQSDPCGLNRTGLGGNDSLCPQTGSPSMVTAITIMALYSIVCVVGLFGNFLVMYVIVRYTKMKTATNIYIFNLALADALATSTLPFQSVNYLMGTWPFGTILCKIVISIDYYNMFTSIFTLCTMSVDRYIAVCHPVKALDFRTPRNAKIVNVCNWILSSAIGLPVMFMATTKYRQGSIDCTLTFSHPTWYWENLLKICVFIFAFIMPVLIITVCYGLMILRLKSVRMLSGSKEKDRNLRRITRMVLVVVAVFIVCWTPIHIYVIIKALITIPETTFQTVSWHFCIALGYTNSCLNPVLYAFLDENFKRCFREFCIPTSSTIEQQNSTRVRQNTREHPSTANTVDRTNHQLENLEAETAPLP", "assay_type": "in vivo"}, "human mu opioid receptor [2]": {"target": "T1, human mu opioid receptor (Homo sapiens, UniProt P35372)", "T1 sequence (P35372 whole entry)": "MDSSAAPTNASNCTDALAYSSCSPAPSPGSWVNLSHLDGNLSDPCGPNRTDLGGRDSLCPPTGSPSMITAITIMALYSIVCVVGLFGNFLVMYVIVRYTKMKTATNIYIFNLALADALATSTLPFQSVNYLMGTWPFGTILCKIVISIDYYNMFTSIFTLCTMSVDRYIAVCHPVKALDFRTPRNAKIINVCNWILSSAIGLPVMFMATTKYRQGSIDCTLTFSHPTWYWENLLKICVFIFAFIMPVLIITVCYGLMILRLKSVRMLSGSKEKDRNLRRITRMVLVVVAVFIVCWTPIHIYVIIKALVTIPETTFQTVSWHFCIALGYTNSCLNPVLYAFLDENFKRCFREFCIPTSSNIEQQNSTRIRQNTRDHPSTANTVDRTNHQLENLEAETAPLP", "test": "cell-based", "settings": "HEK293, read-out: DAMGO Emax, inhibition of forskolin stimulated cAMP levels"}, "human mu opioid receptor [3]": {"target": "T1, human mu opioid receptor", "assay_type": "cell-based"}, "[4]": {"target": "human kappa opioid receptors (Homo sapiens, UniProt P41145)", "sequence (P41145 whole entry)": "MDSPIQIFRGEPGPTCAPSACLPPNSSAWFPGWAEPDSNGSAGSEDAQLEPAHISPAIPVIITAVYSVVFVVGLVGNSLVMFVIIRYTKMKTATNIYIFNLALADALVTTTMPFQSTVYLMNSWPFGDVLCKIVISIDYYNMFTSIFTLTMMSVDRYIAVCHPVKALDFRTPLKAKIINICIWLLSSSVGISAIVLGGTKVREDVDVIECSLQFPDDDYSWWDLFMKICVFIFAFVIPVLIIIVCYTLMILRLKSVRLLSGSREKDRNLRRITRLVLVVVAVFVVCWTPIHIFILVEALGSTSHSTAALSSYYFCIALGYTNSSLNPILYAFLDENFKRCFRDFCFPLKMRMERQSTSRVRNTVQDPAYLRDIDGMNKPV", "assay_type": "cell-based"}, "[5]": {"target": "human delta opioid receptors (Homo sapiens, UniProt P41143)", "sequence (P41143 whole entry)": "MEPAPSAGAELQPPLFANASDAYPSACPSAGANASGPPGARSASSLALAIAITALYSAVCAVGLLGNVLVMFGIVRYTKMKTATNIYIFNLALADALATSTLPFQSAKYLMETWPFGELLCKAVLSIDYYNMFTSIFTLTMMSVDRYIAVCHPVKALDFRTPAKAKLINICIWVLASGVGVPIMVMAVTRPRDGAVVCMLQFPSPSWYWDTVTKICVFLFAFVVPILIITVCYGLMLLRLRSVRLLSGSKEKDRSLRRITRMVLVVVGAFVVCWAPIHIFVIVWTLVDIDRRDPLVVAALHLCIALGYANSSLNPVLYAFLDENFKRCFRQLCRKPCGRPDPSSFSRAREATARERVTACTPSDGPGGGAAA", "assay_type": "cell-based", "settings": "MCAM 20 nM", "summary_of_the_method": "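HEK293 cells stably co-expressing the GloSensor 22F cAMP sensor and human delta receptor were kept under hygromycin B/G418 selection and plated at 40 000/well. They were loaded 2 h in the dark at 30°C with 450 μg/ml D-luciferin. Antagonist was added 15 min before agonist or during loading; for washout, medium was replaced twice. Luminescence was read at 30°C, 1 Hz: 5 min baseline, 5 min agonist, then 30 min forskolin (10 μM). Results were expressed as % forskolin stimulation; ≥4 experiments, triplicate.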"}, "delta opioid receptor": {"target": "delta opioid receptor (Rattus norvegicus, UniProt P33533)", "sequence (P33533 whole entry)": "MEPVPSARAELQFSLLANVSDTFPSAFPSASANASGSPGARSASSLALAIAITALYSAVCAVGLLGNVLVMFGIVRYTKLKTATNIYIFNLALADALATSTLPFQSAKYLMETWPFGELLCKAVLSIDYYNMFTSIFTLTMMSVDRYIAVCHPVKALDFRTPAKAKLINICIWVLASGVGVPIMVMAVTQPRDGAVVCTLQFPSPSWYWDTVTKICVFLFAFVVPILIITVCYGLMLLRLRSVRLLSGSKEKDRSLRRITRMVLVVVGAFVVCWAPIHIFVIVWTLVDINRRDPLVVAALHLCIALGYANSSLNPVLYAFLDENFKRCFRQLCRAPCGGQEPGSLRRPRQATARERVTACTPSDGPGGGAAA", "assay_type": "in vivo"}, "mu opioid receptor [6]": {"system": "mu opioid receptor", "settings": "mice treated with MCAM; cited from earlier work"}, "kappa opioid receptor": {"target": "kappa opioid receptor (Rattus norvegicus, UniProt P34975)", "sequence (P34975 whole entry)": "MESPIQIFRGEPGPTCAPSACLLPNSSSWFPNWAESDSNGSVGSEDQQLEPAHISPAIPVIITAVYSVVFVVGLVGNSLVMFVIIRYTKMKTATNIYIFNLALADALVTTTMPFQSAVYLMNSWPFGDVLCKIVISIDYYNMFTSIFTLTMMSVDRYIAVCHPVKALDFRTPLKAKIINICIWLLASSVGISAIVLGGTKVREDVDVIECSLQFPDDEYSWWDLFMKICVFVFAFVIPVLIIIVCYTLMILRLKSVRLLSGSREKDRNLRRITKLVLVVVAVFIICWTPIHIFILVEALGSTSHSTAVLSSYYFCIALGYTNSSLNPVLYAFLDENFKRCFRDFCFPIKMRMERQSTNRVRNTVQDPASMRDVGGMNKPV", "settings": "in vivo"}, "human mu opioid receptor [7]": {"target": "T1, human mu opioid receptor", "assay_type": "cell-based", "remark": "listed apart in the source"}},
  "note": "Where “and” joins values, the source holds several entries; their conditions need not be identical. Equal values may be shown once.",
  "data": [
    {"smiles": "C[C@@H](NC(=O)[C@@H](N)Cc1ccc(O)cc1)C(=O)NCC(=O)N(C)[C@@H](Cc1ccccc1)C(=O)NCCO", "note": "[DAMGO, [D‐Ala^2,N‐MePhe^4,Gly‐ol^5]‐enkephalin]", "values": [
      {"measurement": "effect of agonist on PGE2-stimulated thermal allodynia", "setting": "mu opioid receptor [1]; DAMGO 20 μg i.pl., vehicle pretreatment, rat hindpaw", "value": "reduced"},
      {"measurement": "Emax", "setting": "human mu opioid receptor [2]", "value": 85, "unit": "%"},
      {"measurement": "Emax (maximal inhibition of forskolin-stimulated cAMP levels) by DAMGO", "setting": "human mu opioid receptor [3]", "value": "43% ± 2% and 46% ± 3% and 48% ± 5%"},
      {"measurement": "response to DAMGO (inhibition of forskolin-stimulated cAMP levels)", "setting": "human mu opioid receptor [3]", "value": "essentially abolished"}
    ]},
    {"smiles": "Cc1ccc(/C=C/C(=O)N[C@@]23CCC(=O)[C@@H]4Oc5c(O)ccc6c5[C@@]42CCN(CC2CC2)[C@@H]3C6)cc1", "note": "[MCAM, 14β‐(4′‐methylcinnamoylamido)‐7,8‐dihydro‐N‐cyclopropylmethyl‐normorphinone]", "values": [
      {"measurement": "effect of antagonist on the antinociceptive response to DAMGO", "setting": "mu opioid receptor [1]; MCAM 0.25 μg/50 μl i.pl., 15 min pretreatment", "value": "antagonized"},
      {"measurement": "change in the maximal response to U50488", "setting": "[4]", "value": "no change"},
      {"measurement": "rightward shift of the curve for U50488 by the antagonist", "setting": "[4]", "value": "~ 10 fold"},
      {"measurement": "effect of washout on antagonism at kappa receptors", "setting": "[4]; MCAM 50 nM, 2 h, then wash", "value": "fully reversed"},
      {"measurement": "change in the maximal response to DPDPE", "setting": "[5]; 15 min or 2 h pretreatment", "value": "no change"},
      {"measurement": "rightward shift of the curve for DPDPE by the antagonist", "setting": "[5]; 15 min or 2 h pretreatment", "value": "~ 10 fold"},
      {"measurement": "effect of washout on antagonism at delta receptors", "setting": "[5]; 2 h, then wash", "value": "fully reversed"},
      {"measurement": "effect of antagonist alone on forskolin-stimulated cAMP levels", "setting": "human mu opioid receptor [3]", "value": "did not alter"},
      {"measurement": "effect of washout on antagonism of DAMGO", "setting": "human mu opioid receptor [3]", "value": "did not alter"},
      {"measurement": "effect of washout on the reduction of the DAMGO maximal response", "setting": "human mu opioid receptor [3]", "value": "insensitive to washout"},
      {"measurement": "rightward shift of the morphine concentration response curve by the antagonist", "setting": "human mu opioid receptor [3]", "value": 10, "unit": "fold"},
      {"measurement": "effect of antagonist on the antinociceptive response to DPDPE", "setting": "delta opioid receptor; MCAM 0.5 μg/50 μl i.pl., 15 min pretreatment", "value": "antagonized"},
      {"measurement": "effect of antagonist on DPDPE-mediated antinociceptive response", "setting": "delta opioid receptor; tested 24 h after MCAM administration i.pl.", "value": "did not block"},
      {"measurement": "3H-DAMGO binding in brain tissue", "setting": "mu opioid receptor [6]", "value": "reduced"},
      {"measurement": "effect of antagonist on U50488-mediated antinociceptive response", "setting": "kappa opioid receptor", "value": "did not block"},
      {"measurement": "effect of antagonist on the antinociceptive response to U50488", "setting": "kappa opioid receptor", "value": "antagonized"}
    ]},
    {"smiles": "COC(=O)/C=C/C(=O)N[C@@H]1CC[C@@]2(O)[C@H]3Cc4ccc(O)c5c4[C@@]2(CCN3CC2CC2)[C@H]1O5", "note": "[β‐FNA, β‐funaltrexamine]", "values": [
      {"measurement": "rightward shift of the DAMGO curve by the antagonist", "setting": "human mu opioid receptor [7]", "value": "about 100 fold"},
      {"measurement": "effect of antagonist alone on forskolin-stimulated cAMP levels", "setting": "human mu opioid receptor [3]", "value": "had no effect"},
      {"measurement": "effect of washout on antagonism of DAMGO", "setting": "human mu opioid receptor [3]", "value": "not sensitive to washout"}
    ]}
  ]
}
